This is an account of results in ChEMBL document CHEMBL5104191, “Identification of Novel 2,4,5-Trisubstituted Pyrimidines as Potent Dual Inhibitors of Plasmodial PfGSK3/PfPK6 with Activity against Blood Stage Parasites In Vitro” (J Med Chem, 2022).

A short description of data set [1]: Inhibition of Plasmodium falciparum PK6 measured after 2 hrs by luciferin-based luminescence assay.
The subject of data set [2] is Plasmodium falciparum. As to the kind of experiment: Antiplasmodial activity against Plasmodium falciparum 3D7 infected in human erythrocytes assessed as reduction in parasite growth incubated for 72 hrs by SYBR green I fluorescence based assay. Type of data set: functional, organism-based. The conditions noted are these: 3D7, 72 h. The essentials:
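P. falciparum 3D7 synchronized by sorbitol at ring stage, set to 2% parasitemia and 2% hematocrit. Compounds dosed at 0–5 μM as 2-fold dilutions in triplicate. Controls were quinacrine 500 nM and 0.5% DMSO. Incubation 72 h at 37 °C in 3% O2/5% CO2/92% N2, then SYBR Green I lysis for 24 h in the dark. Fluorescence ex 485/em 535; normalized to controls; EC50 from dose–response fit.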

Data set [3] deals with HepG2. As to the kind of experiment: Cytotoxicity against human HepG2 cells assessed as reduction in cell viability at 2 uM measured after 48 hrs by cell titre glo luminescence assay. Type of data set: toxicity, cell-based. The settings on record: hepg2, 48 h. The essentials: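 HepG2 cells in DMEM with 10% FBS, seeded at 4000 cells/well and incubated overnight at 37 °C, 5% CO2. Compound added in quadruplicate with constant DMSO, then 48 h incubation. Viability by CellTiter-Glo luminescence, reported as % viable cells; average of two experiments in quadruplicate.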

Data set [4] has as its system Plasmodium falciparum. As to the kind of experiment: Inhibition of Plasmodium falciparum PK6 at 1 uM measured after 2 hrs by luciferin-based luminescence assay relative to control; values are per cent of control.
Data set [5] addresses T1, Glycogen synthase kinase 3 (Plasmodium falciparum (isolate 3D7)) (UniProt O77344).
T1 sequence (whole entry): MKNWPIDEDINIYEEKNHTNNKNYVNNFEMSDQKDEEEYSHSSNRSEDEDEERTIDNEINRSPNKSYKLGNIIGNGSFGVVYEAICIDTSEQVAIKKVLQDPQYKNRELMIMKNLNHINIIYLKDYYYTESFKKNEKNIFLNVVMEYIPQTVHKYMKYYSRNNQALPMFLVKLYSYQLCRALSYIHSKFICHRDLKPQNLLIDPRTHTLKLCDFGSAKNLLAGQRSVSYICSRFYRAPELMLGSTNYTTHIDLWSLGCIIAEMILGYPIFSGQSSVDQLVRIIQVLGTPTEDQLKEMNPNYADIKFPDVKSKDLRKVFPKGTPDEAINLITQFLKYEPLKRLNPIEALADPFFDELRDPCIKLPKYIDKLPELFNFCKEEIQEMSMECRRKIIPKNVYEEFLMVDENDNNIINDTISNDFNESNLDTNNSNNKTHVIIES
The experiment in a line: Inhibition of Plasmodium falciparum GSK3 at 1 uM measured after 2 hrs by luciferin-based luminescence assay relative to control; values are per cent of control.

Data set [6] is described as follows: Inhibition of Plasmodium falciparum PKG incubated for 30 mins […].
A short description of data set [7]: Kinetic solubility of the compound in PBS buffer at pH 7.4. It is filed as physicochemical.
The test system of data set [8] is Plasmodium falciparum. The experiment in a line: Antiplasmodial activity against blood stage plasmodium falciparum assessed as inhibition of parasite growth. Type of data set: functional, organism-based.

`Cc1ccc(-c2nc(Nc3ccc(C(=O)N4CCC(N5CCCC5)CC4)cc3)ncc2Cl)s1` returned an IC50 in data set [1] of 14 nM. The same measure, in the same setting: for `O=C(c1ccc(Nc2nccc(-c3ccccc3)n2)cc1)N1CCC(N2CCCC2)CC1` the value was 329 nM. On the same count and under the same terms, for `COc1cnc(Nc2ccc(C(=O)N3CCC(N4CCCC4)CC3)cc2)nc1-c1cc2ccccc2s1` the value was 294 nM. In the case of `c1ccc2sc(-c3ccnc(Nc4ccc(CN5CCC(N6CCCC6)CC5)cc4)n3)cc2c1`, the EC50 in data set [2] was 60 nM. Moreover, the cell viability remaining in data set [3] came out at 97%. This compound also showed an IC50 in data set [1] of 173 nM. With `O=C(c1ccc(Nc2nccc(-c3cc4ccccc4s3)n2)cc1)N1CCNCC1`, in data set [1], it took 398 nM to reach half-maximal inhibition (IC50). On the same count and under the same terms, for `O=C(c1ccc(Nc2nccc(-c3cccs3)n2)cc1)N1CCC(N2CCCC2)CC1` the value was 236 nM. For the compound `COc1ccc(Nc2nccc(-c3cc4ccccc4s3)n2)cc1`, the residual activity worked out at 88% in data set [4] and 97% in data set [5].

In the case of `Cc1cn2c(-c3ccnc(NCC4CC4)n3)c(-c3ccc(F)c(NS(C)(=O)=O)c3)nc2cc1CN(C)C`, the IC50 in data set [6] is 2.1 nM. For the compound `O=C(c1ccc(Nc2nccc(-c3ccc4ccccc4c3)n2)cc1)N1CCC(N2CCCC2)CC1`, the EC50 in data set [2] came out at 541 nM. The cell viability remaining in data set [3] came out at 82%. Also, the IC50 in data set [1] was 359 nM. In turn, `CN(C)C1CCN(C(=O)c2ccc(Nc3nccc(-c4cc5ccccc5s4)n3)cc2)CC1` displayed an IC50 in data set [1] of 216 nM.

Consider `O=C(c1ccc(Nc2nccc(-c3cc4ccccc4s3)n2)cc1)N1CCC(N2CCCCC2)CC1`, for which the IC50 in data set [1] came out at 115 nM. For `O=C(c1ccc(Nc2ncc(Br)c(-c3cc4ccccc4s3)n2)cc1)N1CCC(N2CCCC2)CC1`, in data set [2], the EC50 stood at 300 nM. In addition, the cell viability remaining in data set [3] is 47%. For the same compound, in data set [1], the IC50 amounted to 57 nM. Compound `CN1CCC(NC(=O)c2ccc(Nc3nccc(-c4cc5ccccc5s4)n3)cc2)CC1` displayed an IC50 in data set [1] of 340 nM. Same read-out and setting: for `O=C(c1ccc(Nc2nccc(-c3cc4ccccc4o3)n2)cc1)N1CCC(N2CCCC2)CC1` the value was 317 nM. Consider `COC(=O)c1ccc(Nc2nccc(-c3cc4ccccc4s3)n2)cc1`, for which the residual activity came to 78% in data set [4] and 71% in data set [5]. In turn, `Clc1ccccc1Nc1nccc(-c2cc3ccccc3s2)n1` showed a residual activity in data set [5] of 100%. `Cc1ccc(-c2nc(Nc3ccc(C(=O)N4CCC(N5CCCC5)CC4)cc3)ncc2C)s1`: the IC50 in data set [1] is 28 nM.

For `O=C(c1ccc(Nc2ncc(C3CC3)c(-c3cc4ccccc4s3)n2)cc1)N1CCC(N2CCCC2)CC1`, the EC50 in data set [2] turned out to be 646 nM. For the same compound, the cell viability remaining in data set [3] is 55%. The compound further came in with an IC50 in data set [1] of 114 nM.

In the case of `O=C(c1ccc(Nc2ncc(Cl)c(-c3cc4ccccc4s3)n2)cc1)N1CCC(N2CCCC2)CC1`, the EC50 in data set [2] is 991 nM. In addition, the cell viability remaining in data set [3] is on record as 61%. Also, in data set [1], the IC50 was 19 nM.

Consider `Cn1cc(-c2ccnc(Nc3ccc(C(=O)N4CCC(N5CCCC5)CC4)cc3)n2)cn1`, for which the IC50 in data set [1] came out at 645 nM. For `Cc1ccc(-c2ccnc(Nc3ccc(C(=O)N4CCC(N5CCCC5)CC4)cc3)n2)s1`, in data set [1], half-maximal inhibition (IC50) required 222 nM.

As to `O=C(O)c1ccc(Nc2nccc(-c3cc4ccccc4s3)n2)cc1`, the residual activity in data set [5] was 33%. Same read-out and setting: for `c1ccc(Nc2nccc(-c3cc4ccccc4s3)n2)cc1` the value was 100%. Consider `CN1CCN(C(=O)c2ccc(Nc3nccc(-c4cc5ccccc5s4)n3)cc2)CC1`, for which, in data set [1], the midpoint of inhibition, the IC50, lay at 339 nM. With `CN(C)CCCNC(=O)c1ccc(Nc2nccc(-c3cc4ccccc4s3)n2)cc1`, the IC50 in data set [1] is 319 nM. With `O=C(NCCCN1CCOCC1)c1ccc(Nc2ncc(Cl)c(-c3ccc(Cl)s3)n2)cc1`, the EC50 in data set [2] came out at 1400 nM. Besides, the cell viability remaining in data set [3] turned out to be 65%. This compound registered an IC50 in data set [1] of 8 nM. `O=C(c1ccc(Nc2nccc(-c3ccc(Cl)c(Cl)c3)n2)cc1)N1CCC(N2CCCC2)CC1`: in data set [1], the midpoint of inhibition, the IC50, lay at 382 nM. Still for that read-out and setting: for `CCCN(C)C1CCN(C(=O)c2ccc(Nc3nccc(-c4cc5ccccc5s4)n3)cc2)CC1` the value was 181 nM. On the same count and under the same terms, for `O=C(NC1CC1)c1ccc(Nc2nccc(-c3cc4ccccc4s3)n2)cc1` the value was 407 nM. `COc1cccc(Nc2nccc(-c3cc4ccccc4s3)n2)c1` came in with a residual activity in data set [5] of 97%.

Take `O=C(c1ccc(Nc2nccc(-c3ccc(Cl)s3)n2)cc1)N1CCC(N2CCCC2)CC1`: half-maximal inhibition in data set [1] (IC50) required 130 nM. Still for that read-out and setting: for `Cc1cnc(Nc2ccc(C(=O)NCCCN3CCOCC3)cc2)nc1-c1ccc(Cl)s1` the value was 12 nM.

As to `O=C(c1ccc(Nc2nccc(-c3cc4ccccc4s3)n2)cc1)N1CCC(N2CCCC2)CC1`, the EC50 in data set [2] was determined as 280 nM. In addition, the cell viability remaining in data set [3] worked out at 103%. This compound registered an IC50 in data set [1] of 460 nM. Also, in data set [7], the Kinetic_solubility amounted to 19.4 µg/mL. In turn, `COc1ccccc1Nc1nccc(-c2cc3ccccc3s2)n1` gave a residual activity in data set [5] of 100%. For the compound `Cc1cnc(Nc2ccc(C(=O)N3CCC(N4CCCC4)CC3)cc2)nc1-c1ccc(Cl)s1`, the EC50 in data set [2] was 576 nM. Also, the cell viability remaining in data set [3] came to 65%. This compound also showed an IC50 in data set [1] of 14 nM. Take `O=C(c1ccc(Nc2ncc(Cl)c(-c3ccc(Cl)s3)n2)cc1)N1CCC(N2CCCC2)CC1`: in data set [2], the EC50 is 552 nM. Further, the cell viability remaining in data set [3] stood at 34%. Further, the IC50 in data set [1] amounted to 11 nM. The compound `c1ccc(CNc2nccc(-c3cc4ccccc4s3)n2)cc1` showed a residual activity in data set [5] of 100%. Consider `O=C(c1ccc(Nc2nccc(-c3cc4ccccc4s3)n2)cc1)N1CCC(N2CC[C@H](O)C2)CC1`, for which the IC50 in data set [1] stood at 264 nM. On the same count and under the same terms, for `CN1CCN(CCCNC(=O)c2ccc(Nc3nccc(-c4cc5ccccc5s4)n3)cc2)CC1` the value was 153 nM. Consider `Cc1cnc(Nc2ccc(C(=O)N3CCC(N4CCCC4)CC3)cc2)nc1-c1cc2ccccc2s1`, for which, in data set [2], the EC50 is 760 nM. In addition, in data set [3], the cell viability remaining was 66%. Besides, half-maximal inhibition in data set [1] (IC50) required 45 nM.

As for `Clc1ccc(Nc2nccc(-c3cc4ccccc4s3)n2)cc1`, the residual activity in data set [4] amounted to 92%; in data set [5] it was 89%. With `Clc1cccc(Nc2nccc(-c3cc4ccccc4s3)n2)c1`, the residual activity in data set [5] was found to be 89%.

On to `O=C(c1ccc(Nc2nccc(-c3ccc(CO)s3)n2)cc1)N1CCC(N2CCCC2)CC1`, for which the IC50 in data set [1] amounted to 563 nM. For the compound `N#Cc1cnc(Nc2ccc(C(=O)N3CCC(N4CCCC4)CC3)cc2)nc1-c1cc2ccccc2s1`, in data set [2], the concentration giving a half-maximal response (EC50) came to 322 nM. Besides, in data set [3], the cell viability remaining turned out to be 84%. This compound had an IC50 in data set [1] of 77 nM.

Turning to `O=C(c1ccc(Nc2nccc(-c3cc4ccccc4s3)n2)cc1)N1CCC(N2CC[C@@H](O)C2)CC1`, the IC50 in data set [1] was 243 nM. Compound `O=C(c1ccc(Nc2nccc(-c3nccs3)n2)cc1)N1CCC(N2CCCC2)CC1` showed an IC50 in data set [1] of 182 nM.

In data set [1], `CS(=O)(=O)CCCNC(=O)c1ccc(Nc2nccc(-c3cc4ccccc4s3)n2)cc1` showed an IC50 of 215 nM. For `O=C(NCCCN1CCOCC1)c1ccc(Nc2nccc(-c3cc4ccccc4s3)n2)cc1`, the IC50 in data set [1] was 156 nM. Consider `O=C(c1ccc(Nc2nccc(-c3ccco3)n2)cc1)N1CCC(N2CCCC2)CC1`, for which the IC50 in data set [1] came to 768 nM. In the case of `Cc1ccc(-c2nc(Nc3ccc(C(=O)NCCCN4CCOCC4)cc3)ncc2Cl)s1`, in data set [2], the EC50 is 2600 nM. In addition, in data set [3], the cell viability remaining is on record as 54%. Besides, the midpoint of inhibition in data set [1], the IC50, lay at 16 nM. The like results for `O=C(c1ccc(Nc2nccc(-c3ccc(COCC(F)(F)F)s3)n2)cc1)N1CCC(N2CCCC2)CC1` were, in that order, 810 nM, 87% and 292 nM. Turning to `CC(C)n1cnc2c(NCc3ccccc3)nc(NCCO)nc21`, the IC50 in data set [8] is 130000 nM. `O=C(c1ccc(Nc2nccc(-c3ccc(-c4ccccc4)s3)n2)cc1)N1CCC(N2CCCC2)CC1` came in with an IC50 in data set [1] of 415 nM. Take `O=C(c1ccc(Nc2ncc(F)c(-c3cc4ccccc4s3)n2)cc1)N1CCC(N2CCCC2)CC1`: the EC50 in data set [2] is 607 nM. Moreover, the cell viability remaining in data set [3] came out at 79%. Also, the IC50 in data set [1] stood at 66 nM.

A word on the IC50: it is the concentration needed to halve the response being measured. One may read the EC50 as the midpoint of the concentration-response curve. The residual activity is the share of the control activity or signal that is left under treatment. High values mean a small loss of activity, low ones a large loss of activity.
